Measurements from article PMC4201501 (Journal of chromatography. B, Analytical technologies in …, 2014).
Like-named read-outs stand apart in the source and are kept apart here. Each block holds one molecule with its values, some of them ahead of it.

Columns and labels:
MDM2 protein = conditions: cited from earlier work
[1] = tested on: human breast and pancreatic cancers; conditions: cited from earlier work
[2] = format: in vivo, CD-1 mice; conditions: CD-1, mouse, plasma, 40 mg/kg
[3] = Stability of stock solutions at room temperature; format: physicochemical; conditions: stock solution in acetonitrile, room temperature (25°C), at least 24 h
Procedure, shortened: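 Primary stock solutions (10 mM in acetonitrile) of test compound and internal standard were held at room temperature (25°C) for 6, 12 and 24 h before analysis.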

[4] = Autosampler stability of extracted plasma samples; format: physicochemical, mouse; conditions: extracted plasma sample, 4°C, 36 h
Procedure, shortened: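 Extracted mouse-plasma QC samples (1.94, 81.0, 129.6 ng/mL; IS 16.2 ng/mL) were prepared by n-hexane–dichloromethane–2-propanol (20:10:1) extraction, dried under nitrogen at 40°C, and reconstituted in ACN–water 50:50. They were injected immediately (time 0), then re-injected after 36 h at 4°C in the autosampler. Quantitation was by C18 gradient LC–positive ESI MRM, as percentage of intact compound versus time 0.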

[5] = Stability of SP-141 in mouse plasma; format: in vitro ADME; conditions: for percentage of intact compound remaining after three freeze-thaw cycles: three freeze-thaw cycles (-20°C/room temperature)

AUC(0-inf) ([2]; ip): 13200 ng·h/mL
AUC(0-t) ([2]; ip): 12600 ng·h/mL
Cmax ([2]; ip): 4420 ng/mL
Tmax ([2]; ip): 10 min
concentration at 10 min ([2]; ip): 4420 ng/mL
concentration at 24 h ([2]; ip): < 150 ng/mL
half-life ([2]; ip): 107 min
AUC(0-inf) ([2]; iv): 8540 ng·h/mL
AUC(0-t) ([2]; iv): 8340 ng·h/mL
Cmax ([2]; iv): 5530 ng/mL
concentration at 5 min ([2]; iv): 5530 ng/mL
concentration at 24 h ([2]; iv): < 20 ng/mL
half-life ([2]; iv): 58.8 min
stability of stock solution [3]: stable
percentage of intact compound in the autosampler ([4]; 1.94 ng/mL): 96.3% ± 2.7%
percentage of intact compound in the autosampler ([4]; 81.0 ng/mL): 98.5% ± 3.1%
percentage of intact compound in the autosampler ([4]; 129.6 ng/mL): 96.8% ± 0.6%
percentage of intact compound remaining after three freeze-thaw cycles ([5]; 1.94 ng/mL): 96.4% ± 0.6%
percentage of intact compound remaining after three freeze-thaw cycles ([5]; 81.0 ng/mL): 96.2% ± 2.4%
percentage of intact compound remaining after three freeze-thaw cycles ([5]; 129.6 ng/mL): 99.3% ± 2.5%
compound remained intact after 24-h storage ([5]; 4°C, 24 h, all QC concentrations): more than 95.3%
stability in plasma at room temperature ([5]; 25°C, up to 24 h, prior to extraction): relatively stable
compound remaining after 24-h incubation ([5]; 37°C, 24 h, all QC concentrations): more than 83.0%
intact drug remained after storage for 4 weeks ([5]; −80°C, 4 weeks, all concentrations tested): more than 92.2%
SMILES: COc1ccc2[nH]c3c(-c4cccc5ccccc45)nccc3c2c1 [SP-141, 6-methoxy-1-(naphthalen-1-yl)-9H-pyrido[3,4-b]indole]
binding to the MDM2 protein (MDM2 protein): directly binds
potency against human breast and pancreatic cancers [1]: high potency
toxicity at doses leading to tumor regression [1]: without any observable toxicity

stability of stock solution [3]: stable
SMILES: COc1ccc2c(c1)[nH]c1c(-c3ccc4ccccc4c3)nccc12 [SP-157, 7-methoxy-1-(naphthalen-2-yl)-9H-pyrido[3,4-b]indole, reference compound]
